Calls of active or inactive are those of the source. No cut-off for these calls is given here.
Assays:
[1] = Cytotoxicity against human Huh-7 cells assessed as reduction in cell viability by Celltiter-Glo luminescent cell viability assay; format: cell-based; settings: Huh-7 cells
Procedure, shortened: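 Compound-exposed cells assessed by CellTiter-Glo luminescence versus DMSO control; CC50 from dose-response.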

[2] = test system: dengue virus type 2; experiment: Antiviral activity against Dengue virus serotype 2 New Guinea C infected in pre-seeded Huh-7 cells assessed as inhibition of viral replication incubated for 72 hrs by immunodetection based secondary yield reduction assay; format: functional, organism-based; settings: Dengue virus, New Guinea C, Huh-7, 72 h; read-out: IC50
[3] = test system: dengue virus type 2; experiment: Antiviral activity against Dengue virus serotype 2 New Guinea C infected in pre-seeded Huh-7 cells assessed as inhibition of viral replication incubated for 72 hrs by immunodetection based direct yield reduction assay; format: functional, organism-based; settings: Dengue virus, New Guinea C, Huh-7, 72 h; read-out: IC50
[4] = Selectivity index, ratio of CC50 for human Huh-7 cells to IC50 for Dengue virus serotype 2 New Guinea C infected in pre-seeded Huh-7 cells assessed as inhibition of viral replication incubated for 72 hrs by immunodetection based secondary yield reduction assay; format: toxicity, cell-based; settings: read-out: Selectivity Index
[5] = Selectivity index, ratio of CC50 for human Huh-7 cells to IC50 for Dengue virus serotype 2 New Guinea C infected in pre-seeded Huh-7 cells assessed as inhibition of viral replication incubated for 72 hrs by immunodetection based direct yield reduction assay; format: toxicity, cell-based; settings: read-out: Selectivity Index
Procedure, shortened: (§1)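 Direct yield reduction in Huh7 cells (7000/well), infected with 50 TCID₅₀ of DENV or ZIKV, or 25 TCID₅₀ of WNV. Adsorption 1 h at 37 °C, then virus removed and serial compound dilutions added. Incubated 72 h (DENV, ZIKV) or 48 h (WNV). Viral antigen immunodetected on the monolayer. IC₅₀ by non-linear regression, mean of three experiments. SI = CC₅₀ (Huh7, CellTiter-Glo luminescence)/IC₅₀.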

[6] = Selectivity index, ratio of CC50 for human Huh-7 cells to IC50 for Dengue virus serotype 2 New Guinea C infected in pre-seeded Huh-7 cells assessed as inhibition of viral replication incubated for 72 hrs by immunodetection based plaque reduction assay; format: toxicity, cell-based; settings: read-out: Selectivity Index
[7] = test system: Zika virus; experiment: Antiviral activity against Zika virus H/PF/2013 infected in pre-seeded Huh-7 cells assessed as inhibition of viral replication incubated for 72 hrs by immunodetection based secondary yield reduction assay; format: functional, organism-based; settings: H/PF/2013, Huh-7, 72 h
[8] = test system: Zika virus; experiment: Antiviral activity against Zika virus H/PF/2013 infected in pre-seeded Huh-7 cells assessed as inhibition of viral replication incubated for 72 hrs by immunodetection based direct yield reduction assay; format: functional, organism-based; settings: H/PF/2013, Huh-7, 72 h; procedure, shortened: as §1
[9] = test system: Zika virus; experiment: Antiviral activity against Zika virus H/PF/2013 infected in pre-seeded Huh-7 cells assessed as inhibition of viral replication incubated for 72 hrs by immunodetection based plaque reduction assay; format: functional, organism-based; settings: H/PF/2013, Huh-7, 72 h
[10] = Selectivity index, ratio of CC50 for human Huh-7 cells to IC50 for Zika virus H/PF/2013 infected in pre-seeded Huh-7 cells assessed as inhibition of viral replication incubated for 72 hrs by immunodetection based secondary yield reduction assay; format: toxicity, cell-based; settings: read-out: Selectivity Index
[11] = Selectivity index, ratio of CC50 for human Huh-7 cells to IC50 for Zika virus H/PF/2013 infected in pre-seeded Huh-7 cells assessed as inhibition of viral replication incubated for 72 hrs by immunodetection based direct yield reduction assay; format: toxicity, cell-based; settings: read-out: Selectivity Index; procedure, shortened: as §1
[12] = Selectivity index, ratio of CC50 for human Huh-7 cells to IC50 for Zika virus H/PF/2013 infected in pre-seeded Huh-7 cells assessed as inhibition of viral replication incubated for 72 hrs by immunodetection based plaque reduction assay; format: toxicity, cell-based; settings: read-out: Selectivity Index
[13] = test system: West Nile virus; experiment: Antiviral activity against West Nile virus lineage 1 (Italy/2009) infected in pre-seeded Huh-7 cells assessed as inhibition of viral replication incubated for 48 hrs by immunodetection based direct yield reduction assay; format: functional, organism-based; settings: West Nile virus, lineage 1 (Italy/2009), Huh-7, 48 h; read-out: IC50
[14] = test system: West Nile virus; experiment: Antiviral activity against West Nile virus lineage 1 (Italy/2009) infected in pre-seeded Huh-7 cells assessed as inhibition of viral replication incubated for 48 hrs by immunodetection based plaque reduction assay; format: functional, organism-based; settings: Huh-7, 48 h
[15] = Selectivity index, ratio of CC50 for human Huh-7 cells to IC50 for West Nile virus lineage 1 (Italy/2009) infected in pre-seeded Huh-7 cells assessed as inhibition of viral replication incubated for 48 hrs by immunodetection based direct yield reduction assay; format: toxicity, cell-based; settings: read-out: Selectivity Index; procedure, shortened: as §1
[16] = Selectivity index, ratio of CC50 for human Huh-7 cells to IC50 for West Nile virus lineage 1 (Italy/2009) infected in pre-seeded Huh-7 cells assessed as inhibition of viral replication incubated for 48 hrs by immunodetection based plaque reduction assay; format: toxicity, cell-based; settings: read-out: Selectivity Index
[17] = test system: Huh-7; experiment: Effect on formation of DENV replication complex in human Huh-7 cells assessed as reduction in expression of NS3 at 100 uM measured after 8 to 24 hrs by DAPI staining based confocal microscopy analysis; format: functional, cell-based; settings: time 8-24 hrs
Procedure, shortened: (§2)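 Huh-7 cells (1 × 10⁴) on coverslips infected with DENV-2 (MOI 0.05), treated (100 or 50 μM as listed), fixed in 4% paraformaldehyde at 8, 12, 16, 24 h; anti-NS3/anti-NS5 with Alexa 488/568 secondaries, DAPI; confocal, 5 random fields at 40×; % positive cells; 2-way ANOVA with Dunnett.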

[18] = test system: Huh-7; experiment: Effect on formation of DENV replication complex in human Huh-7 cells assessed as reduction in expression of NS5 at 100 uM measured after 8 to 24 hrs by DAPI staining based confocal microscopy analysis; format: functional, cell-based; settings: time 8-24 hrs; procedure, shortened: as §2
[19] = test system: Huh-7; experiment: Effect on formation of DENV replication complex in human Huh-7 cells assessed as reduction in NS5 translocation into nucleus at 100 uM measured after 16 to 24 hrs by DAPI staining based confocal microscopy analysis; format: functional, cell-based; settings: time 16-24 hrs; procedure, shortened: as §2
[20] = test system: Huh-7; experiment: Effect on formation of DENV replication complex in human Huh-7 cells assessed as reduction NS3 translocation into cytoplasm at 100 uM measured after 16 to 24 hrs by DAPI staining based confocal microscopy analysis; format: functional, cell-based; settings: time 16-24 hrs; procedure, shortened: as §2
[21] = Selectivity index, ratio of CC50 for human A549 cells to IC50 for Influenza A Puerto Rico/8/34/H1N1 infected in human A549 cells; format: toxicity, cell-based; settings: read-out: Selectivity Index
Procedure, shortened: (§3)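 MDCK or A549 cells (2.5 × 10⁵/well) infected with A/Puerto Rico/8/34 H1N1 for 1 h at 37 °C, then washed. Compound (0.5–20 μM) added in 2% FBS medium for 24 h, with DMSO final ≤0.2%. Virus in supernatants read by hemagglutination. CC₅₀ by MTT (2 × 10⁴ cells/well, same concentrations, 24 h, absorbance 570 nm). SI = CC₅₀/IC₅₀.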

[22] = test system: Influenza A virus; experiment: Antiviral activity against Influenza A Puerto Rico/8/34/H1N1 infected in human A549 cells assessed as inhibition of viral replication after 24 hrs by hemagglutination assay; format: functional, organism-based; settings: A/Puerto Rico/8/1934(H1N1), A549, 24 h
[23] = test system: A549; experiment: Cytotoxicity against human A549 cells assessed as reduction in cell viability measured after 24 hrs by MTT assay; format: cell-based; settings: a549, 24 h
[24] = test system: MDCK; experiment: Cytotoxicity against MDCK cells assessed as reduction in cell viability measured after 24 hrs by MTT assay; format: cell-based, Canis lupus familiaris; settings: dog, mdck, 24 h
[25] = test system: Influenza A virus; experiment: Antiviral activity against Influenza A Puerto Rico/8/34/H1N1 infected in MDCK cells assessed as inhibition of viral replication measured in supernatants of infected cells after 24 hrs by hemagglutination assay; format: functional, organism-based; settings: A/Puerto Rico/8/1934(H1N1)
[26] = Selectivity index, ratio of CC50 for MDCK cells to IC50 for Influenza A Puerto Rico/8/34/H1N1 infected in MDCK cells; format: toxicity, cell-based; settings: dog, read-out: Selectivity Index; procedure, shortened: as §3
[27] = Inhibition of Dengue virus 2 […] RNA dependent RNA polymerase incubated for 10 mins by picogreen staining based fluorescent analysis (Rvb= 0.27+/-0.03 uM); set-up: species or system dengue virus type 2
[28] = Inhibition of full length Dengue virus 2 NS5 RNA dependent RNA polymerase incubated for 10 mins by picogreen staining based fluorescent analysis (Rvb= 0.32+/-0.05 uM); set-up: species or system dengue virus type 2
[29] = Inhibition of full length ZIKA virus NS5 RNA dependent RNA polymerase incubated for 10 mins by picogreen staining based fluorescent analysis (Rvb= 1+/-0.2 uM)
[30] = Inhibition of DENV NS5-MTase domain using GpppA2'OMe-RNA74 as a substrate incubated for 30 mins by filter binding assay; set-up: species or system dengue virus type 2
Procedure, shortened: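 MTase (1 μM) incubated with increasing inhibitor in 40 mM Tris-HCl pH 7.5, 5 mM DTT, 10 μM AdoMet ([3H]-labelled), 0.5 μM GpppA2′OMe-RNA74 substrate, 30 °C for 30 min; stopped in ice-cold 100 μM AdoHcy; DEAE filter binding, scintillation counting.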

[31] = Inhibition of full length ZIKV NS5-MTase domain using 7MeGpppAC4 as a substrate incubated for 30 mins by filter binding assay; set-up: species or system Zika virus
[32] = target: Src (Proto-oncogene tyrosine-protein kinase Src) (Homo sapiens, UniProt P12931); experiment: Inhibition of human recombinant N terminal His6 tagged full length Src assessed as residual activity at 5 uM using KVEKIGEGTYGVVYK as a substrate in the presence of NP-40 incubated for 10 mins by scintillation counting analysis relative to control; settings: probe KVEKIGEGTYGVVYK, read-out: Activity
Procedure, shortened: (§4)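 Compounds at fixed 5 μM; 10–50 ng kinase, substrate and NP-40/BSA per supplementary table, 10 μL at 30 °C for 10 min in low-binding tubes. Reactions spotted on filter, dried, scintillation counted. Mean ± SD of two independent experiments.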

[33] = target: Abl (Tyrosine-protein kinase ABL1) (Homo sapiens, UniProt P00519); experiment: Inhibition of human recombinant N terminal His6 tagged Abl (27 to end residue) assessed as residual activity at 5 uM using KKGEAIYAADFA-NH2 as a substrate in the presence of NP-40 incubated for 10 mins by scintillation counting analysis relative to control; settings: probe KKGEAIYAADFA-NH2, read-out: Activity; procedure, shortened: as §4
[34] = target: Fyn (Tyrosine-protein kinase Fyn) (Homo sapiens, UniProt P06241); experiment: Inhibition of human recombinant N terminal His6 tagged full length Fyn assessed as residual activity at 5 uM using […] as a substrate in the presence of NP-40 incubated for 10 mins by scintillation counting analysis relative to control; settings: probe […], read-out: Activity; procedure, shortened: as §4
[35] = target: PIK3CA (Phosphatidylinositol 4,5-bisphosphate 3-kinase catalytic subunit alpha isoform) (Homo sapiens, UniProt P42336); experiment: Inhibition of human full length PIK3CA assessed as residual activity at 5 uM using PI:PS (1:3) as a substrate incubated for 10 mins by scintillation counting analysis relative to control; settings: full length PIK3CA enzyme, probe PI:PS (1:3), read-out: Activity
Procedure, shortened: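 Radiometric kinase reaction with 10–50 ng enzyme and compound fixed at 5 μM, 10 μL at 30 °C for 10 min. Reactions spotted on filter and counted by scintillation. Residual activity is the mean ± SD of two independent experiments.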

[36] = target: CDK9/cyclin T1 (Homo sapiens, UniProt P50750); experiment: Inhibition of human full length CDK9/ His-tagged cT1 assessed as residual activity at 5 uM using CDKtide as a substrate in the presence of BSA incubated for 10 mins by scintillation counting analysis relative to control; format: protein-complex assay; settings: full length CDK9/His-tagged cyclin T1 complex, probe CDKtide, read-out: Activity; procedure, shortened: as §4
Sequence of CDK9/cyclin T1 (O60563 whole entry): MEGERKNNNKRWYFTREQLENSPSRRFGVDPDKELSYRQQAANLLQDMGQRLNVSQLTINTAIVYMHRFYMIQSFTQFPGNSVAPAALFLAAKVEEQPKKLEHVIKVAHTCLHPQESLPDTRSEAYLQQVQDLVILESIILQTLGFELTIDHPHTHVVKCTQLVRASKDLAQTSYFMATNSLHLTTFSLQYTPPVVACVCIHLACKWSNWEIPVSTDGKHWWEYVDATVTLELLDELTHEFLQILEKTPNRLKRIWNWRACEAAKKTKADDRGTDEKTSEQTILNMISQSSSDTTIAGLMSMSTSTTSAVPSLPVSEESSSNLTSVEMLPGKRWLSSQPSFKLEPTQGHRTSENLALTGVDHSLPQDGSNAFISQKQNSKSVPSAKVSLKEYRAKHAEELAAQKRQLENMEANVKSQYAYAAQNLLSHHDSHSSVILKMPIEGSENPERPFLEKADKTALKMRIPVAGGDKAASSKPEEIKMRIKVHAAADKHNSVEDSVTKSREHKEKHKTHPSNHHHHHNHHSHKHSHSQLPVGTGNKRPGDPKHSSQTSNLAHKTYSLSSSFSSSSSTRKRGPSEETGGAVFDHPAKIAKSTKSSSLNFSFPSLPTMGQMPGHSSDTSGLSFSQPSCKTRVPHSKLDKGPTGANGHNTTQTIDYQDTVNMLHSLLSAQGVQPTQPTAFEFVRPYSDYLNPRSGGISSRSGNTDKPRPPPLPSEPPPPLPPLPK
Sequence of CDK9/cyclin T1 (P50750 whole entry): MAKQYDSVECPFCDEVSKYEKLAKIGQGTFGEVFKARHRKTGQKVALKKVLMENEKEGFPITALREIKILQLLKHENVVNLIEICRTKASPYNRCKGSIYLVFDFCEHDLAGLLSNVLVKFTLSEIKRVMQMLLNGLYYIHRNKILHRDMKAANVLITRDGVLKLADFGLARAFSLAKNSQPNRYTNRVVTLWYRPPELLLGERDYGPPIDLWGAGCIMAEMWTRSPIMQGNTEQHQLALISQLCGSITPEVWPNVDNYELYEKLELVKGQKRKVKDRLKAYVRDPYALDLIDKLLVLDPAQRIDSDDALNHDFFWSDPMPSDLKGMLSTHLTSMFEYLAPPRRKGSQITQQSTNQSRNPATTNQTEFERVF

Sequence of Abl (Tyrosine-protein kinase ABL1) (P00519 whole entry): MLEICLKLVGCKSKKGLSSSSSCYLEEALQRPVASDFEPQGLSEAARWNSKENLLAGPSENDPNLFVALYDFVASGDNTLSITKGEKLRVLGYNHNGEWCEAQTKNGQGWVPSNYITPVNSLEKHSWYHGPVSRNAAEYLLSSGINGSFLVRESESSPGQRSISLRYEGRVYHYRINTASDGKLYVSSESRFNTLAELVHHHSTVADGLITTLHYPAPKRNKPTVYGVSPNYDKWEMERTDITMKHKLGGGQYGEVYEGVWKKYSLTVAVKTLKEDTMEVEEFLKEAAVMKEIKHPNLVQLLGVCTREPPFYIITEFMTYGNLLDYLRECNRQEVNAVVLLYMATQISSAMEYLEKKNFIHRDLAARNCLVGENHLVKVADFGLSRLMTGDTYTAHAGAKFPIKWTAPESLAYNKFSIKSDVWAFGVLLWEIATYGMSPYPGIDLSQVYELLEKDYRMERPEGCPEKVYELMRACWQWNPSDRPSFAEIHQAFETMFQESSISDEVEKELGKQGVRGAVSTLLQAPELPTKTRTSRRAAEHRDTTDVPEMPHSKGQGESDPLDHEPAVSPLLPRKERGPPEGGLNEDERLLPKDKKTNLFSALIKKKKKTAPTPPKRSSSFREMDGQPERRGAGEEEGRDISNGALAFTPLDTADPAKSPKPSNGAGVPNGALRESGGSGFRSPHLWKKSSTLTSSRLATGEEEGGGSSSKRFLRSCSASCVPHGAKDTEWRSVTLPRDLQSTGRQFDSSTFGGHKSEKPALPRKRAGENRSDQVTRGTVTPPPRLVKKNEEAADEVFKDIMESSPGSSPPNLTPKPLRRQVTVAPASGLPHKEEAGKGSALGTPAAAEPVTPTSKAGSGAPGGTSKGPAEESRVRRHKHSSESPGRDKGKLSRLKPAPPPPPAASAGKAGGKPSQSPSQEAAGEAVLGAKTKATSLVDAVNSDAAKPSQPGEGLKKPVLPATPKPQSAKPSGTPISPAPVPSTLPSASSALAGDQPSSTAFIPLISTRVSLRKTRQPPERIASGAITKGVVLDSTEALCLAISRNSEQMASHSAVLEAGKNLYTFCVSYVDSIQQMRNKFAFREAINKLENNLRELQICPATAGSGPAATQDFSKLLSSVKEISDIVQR
Sequence of Fyn (Tyrosine-protein kinase Fyn) (P06241 whole entry, canonical isoform): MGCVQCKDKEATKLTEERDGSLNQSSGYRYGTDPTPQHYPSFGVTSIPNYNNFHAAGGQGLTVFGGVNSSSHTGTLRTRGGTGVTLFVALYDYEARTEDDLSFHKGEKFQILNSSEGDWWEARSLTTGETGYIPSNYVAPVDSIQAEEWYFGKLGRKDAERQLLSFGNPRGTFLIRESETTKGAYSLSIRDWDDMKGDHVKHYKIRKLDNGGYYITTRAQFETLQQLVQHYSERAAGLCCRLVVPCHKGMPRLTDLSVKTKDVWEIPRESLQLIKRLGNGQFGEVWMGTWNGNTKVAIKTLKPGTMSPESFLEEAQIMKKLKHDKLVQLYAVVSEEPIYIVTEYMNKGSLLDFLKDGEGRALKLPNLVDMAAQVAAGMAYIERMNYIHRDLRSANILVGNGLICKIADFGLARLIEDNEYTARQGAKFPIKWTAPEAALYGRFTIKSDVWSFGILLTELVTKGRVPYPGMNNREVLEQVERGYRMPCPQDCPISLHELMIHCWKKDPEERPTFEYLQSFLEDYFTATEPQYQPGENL
Sequence of PIK3CA (Phosphatidylinositol 4,5-bisphosphate 3-kinase catalytic subunit alpha isoform) (P42336 whole entry, canonical isoform): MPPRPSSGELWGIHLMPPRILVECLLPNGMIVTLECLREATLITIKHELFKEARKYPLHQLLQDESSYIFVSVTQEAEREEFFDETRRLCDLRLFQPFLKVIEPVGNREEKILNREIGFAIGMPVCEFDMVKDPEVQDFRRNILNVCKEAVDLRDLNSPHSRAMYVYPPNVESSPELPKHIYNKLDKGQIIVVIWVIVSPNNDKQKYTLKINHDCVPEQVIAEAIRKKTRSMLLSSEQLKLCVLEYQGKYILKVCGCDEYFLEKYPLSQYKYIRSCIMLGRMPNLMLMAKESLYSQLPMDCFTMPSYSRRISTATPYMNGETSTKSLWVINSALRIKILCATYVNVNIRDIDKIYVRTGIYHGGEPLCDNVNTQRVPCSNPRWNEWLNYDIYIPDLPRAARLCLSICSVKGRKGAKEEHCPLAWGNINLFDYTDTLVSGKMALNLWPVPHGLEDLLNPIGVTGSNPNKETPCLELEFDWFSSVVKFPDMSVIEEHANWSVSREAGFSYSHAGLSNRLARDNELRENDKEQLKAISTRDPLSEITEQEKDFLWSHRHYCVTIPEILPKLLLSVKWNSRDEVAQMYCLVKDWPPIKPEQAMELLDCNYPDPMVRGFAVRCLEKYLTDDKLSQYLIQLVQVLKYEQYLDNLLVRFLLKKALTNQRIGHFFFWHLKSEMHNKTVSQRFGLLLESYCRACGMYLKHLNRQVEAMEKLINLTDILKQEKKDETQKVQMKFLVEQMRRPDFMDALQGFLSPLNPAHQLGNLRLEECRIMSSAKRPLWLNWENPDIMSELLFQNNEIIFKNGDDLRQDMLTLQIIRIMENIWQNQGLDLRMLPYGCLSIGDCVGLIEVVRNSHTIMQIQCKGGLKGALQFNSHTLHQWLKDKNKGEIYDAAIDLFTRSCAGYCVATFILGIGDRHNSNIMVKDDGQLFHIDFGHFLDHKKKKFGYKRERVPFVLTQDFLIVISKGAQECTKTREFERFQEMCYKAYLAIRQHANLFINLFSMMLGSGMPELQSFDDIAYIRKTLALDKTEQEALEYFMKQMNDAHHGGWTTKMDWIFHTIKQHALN
Sequence of Src (Proto-oncogene tyrosine-protein kinase Src) (P12931 2-536 limits assumed): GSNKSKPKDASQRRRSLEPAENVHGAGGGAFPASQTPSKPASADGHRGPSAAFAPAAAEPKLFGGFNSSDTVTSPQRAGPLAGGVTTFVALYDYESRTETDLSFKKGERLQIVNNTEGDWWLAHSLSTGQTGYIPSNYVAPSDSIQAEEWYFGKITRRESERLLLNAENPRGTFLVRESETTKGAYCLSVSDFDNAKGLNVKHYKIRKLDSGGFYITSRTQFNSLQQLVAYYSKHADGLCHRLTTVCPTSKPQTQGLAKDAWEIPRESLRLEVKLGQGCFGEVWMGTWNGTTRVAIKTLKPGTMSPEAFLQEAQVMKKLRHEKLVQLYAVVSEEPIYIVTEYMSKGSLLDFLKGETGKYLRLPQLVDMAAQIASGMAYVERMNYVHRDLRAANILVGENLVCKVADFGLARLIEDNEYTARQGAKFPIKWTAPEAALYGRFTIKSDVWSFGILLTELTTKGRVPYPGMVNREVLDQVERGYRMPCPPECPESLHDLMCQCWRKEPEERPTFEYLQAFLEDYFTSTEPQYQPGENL

## CC(C)OC(=O)[C@H](C)N[P@](=O)(OC[C@H]1O[C@@H](n2ccc(=O)[nH]c2=O)[C@](C)(F)[C@@H]1O)Oc1ccccc1 [SOFOSBUVIR]
[1]
  CC50: 200 µM
[2]
  IC50: 4.7 µM
[3]
  IC50: 4.6 µM
[4]
  selectivity ratio at 72 h: 42
[5]
  selectivity ratio at 72 h: 43
[6]
  selectivity ratio at 72 h: 50
[7]
  IC50: 3.2 µM
[8]
  IC50: 2.7 µM
[9]
  IC50: 2 µM
[10]
  selectivity ratio at 72 h: 62
[11]
  selectivity ratio at 72 h: 74
[12]
  selectivity ratio at 72 h: 100
[13]
  IC50: 1.7 µM
[14]
  IC50: 1.2 µM
[15]
  selectivity ratio at 48 h: 117
[16]
  selectivity ratio at 48 h: 166
[17]
  Activity: Active
[18]
  Activity: Active
[19]
  Activity: Active
[20]
  Activity: inactive

## Fc1cccc(Nc2nc(NCCOc3ccccc3)nc3[nH]cnc23)c1
[21]
  selectivity ratio: 2.8
[22]
  IC50: 20.8 µM
[23]
  CC50: 58 µM
[1]
  CC50: 200 µM
[2]
  IC50: 12 µM
[4]
  selectivity ratio at 72 h: 17
[7]
  IC50: 2.9 µM
[10]
  selectivity ratio at 72 h: 68
[24]
  CC50: 77 µM
[25]
  IC50: 14 µM
[26]
  selectivity ratio: 5.5
[27]
  IC50: 31.2 µM
[28]
  IC50: > 100 µM
[29]
  IC50: 18.9 µM
[30]
  IC50: Not Active
[31]
  IC50: Not Active
[32]
  activity at 10 min, 5 µM: 45%
[33]
  activity at 10 min, 5 µM: 54%
[34]
  activity at 10 min, 5 µM: > 98%
[35]
  activity at 10 min, 5 µM: 69%
[36]
  activity at 10 min, 5 µM: 87%

— ChEMBL document CHEMBL4842338, “System-oriented optimization of multi-target 2,6-diaminopurine derivatives: Easily accessible broad-spectrum antivirals active against flaviviruses, influenza virus and SARS-CoV-2” (Eur J Med Chem, 2021)
